From ChEMBL document CHEMBL1765020, “Synthesis and structure-affinity relationships of novel dibenzylideneacetone derivatives as probes for β-amyloid plaques” (J Med Chem, 2011)

Legend:
[1] = test system: Spleen; test: Biodistribution in ddY mouse spleen at 10 uCi/100 uL, iv after 2 mins by gamma counting; assay type: ADME, organism-based; details: in vivo
[2] = test system: Stomach; test: Biodistribution in ddY mouse stomach at 10 uCi/100 uL, iv after 2 mins by gamma counting; assay type: ADME, organism-based; details: in vivo
[3] = test system: Intestine; test: Biodistribution in ddY mouse intestine at 10 uCi/100 uL, iv after 2 mins by gamma counting; assay type: ADME, organism-based; details: in vivo
In short: (§1)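 Normal female ddY mice (5 weeks, about 20 g; n = 4 per group) received radiotracer iv. Organs were removed and weighed at 2–120 min and counted in a γ-counter. Percent dose per gram of wet tissue was calculated against diluted aliquots of the injected material and reported as mean ± SD.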

[4] = test system: Lung; test: Biodistribution in ddY mouse lung at 10 uCi/100 uL, iv after 2 mins by gamma counting; assay type: ADME, organism-based; details: in vivo
[5] = test system: Heart; test: Biodistribution in ddY mouse heart at 10 uCi/100 uL, iv after 2 mins by gamma counting; assay type: ADME, organism-based; details: in vivo; in short: as §1
[6] = test system: Brain; test: Biodistribution in ddY mouse brain at 10 uCi/100 uL, iv after 15 mins by gamma counting; assay type: ADME, organism-based; details: in vivo, 0.25 h; in short: as §1
[7] = test system: Blood; test: Biodistribution in ddY mouse blood at 10 uCi/100 uL, iv after 15 mins by gamma counting; assay type: ADME, organism-based; details: in vivo, 0.25 h; in short: as §1
[8] = test system: Bone; test: Biodistribution in ddY mouse bone at 10 uCi/100 uL, iv after 15 mins by gamma counting; assay type: ADME, organism-based, Bone element; details: in vivo, 0.25 h; in short: as §1
[9] = test system: Liver; test: Biodistribution in ddY mouse liver at 10 uCi/100 uL, iv after 15 mins by gamma counting; assay type: ADME, organism-based; details: in vivo, 0.25 h
[10] = test system: Kidney; test: Biodistribution in ddY mouse kidney at 10 uCi/100 uL, iv after 15 mins by gamma counting; assay type: ADME, organism-based; details: in vivo, 0.25 h
[11] = test system: Spleen; test: Biodistribution in ddY mouse spleen at 10 uCi/100 uL, iv after 15 mins by gamma counting; assay type: ADME, organism-based; details: in vivo, 0.25 h
[12] = test system: Stomach; test: Biodistribution in ddY mouse stomach at 10 uCi/100 uL, iv after 15 mins by gamma counting; assay type: ADME, organism-based; details: in vivo, 0.25 h
[13] = test system: Intestine; test: Biodistribution in ddY mouse intestine at 10 uCi/100 uL, iv after 15 mins by gamma counting; assay type: ADME, organism-based; details: in vivo, 0.25 h; in short: as §1
[14] = test system: Lung; test: Biodistribution in ddY mouse lung at 10 uCi/100 uL, iv after 15 mins by gamma counting; assay type: ADME, organism-based; details: in vivo, 0.25 h
[15] = test system: Heart; test: Biodistribution in ddY mouse heart at 10 uCi/100 uL, iv after 15 mins by gamma counting; assay type: ADME, organism-based; details: in vivo, 0.25 h; in short: as §1
[16] = test system: Brain; test: Biodistribution in ddY mouse brain at 10 uCi/100 uL, iv after 30 mins by gamma counting; assay type: ADME, organism-based; details: in vivo, 0.5 h; in short: as §1
[17] = test system: Blood; test: Biodistribution in ddY mouse blood at 10 uCi/100 uL, iv after 30 mins by gamma counting; assay type: ADME, organism-based; details: in vivo, 0.5 h; in short: as §1
[18] = test system: Bone; test: Biodistribution in ddY mouse bone at 10 uCi/100 uL, iv after 30 mins by gamma counting; assay type: ADME, organism-based, Bone element; details: in vivo, 0.5 h; in short: as §1
[19] = test system: Liver; test: Biodistribution in ddY mouse liver at 10 uCi/100 uL, iv after 30 mins by gamma counting; assay type: ADME, organism-based; details: in vivo, 0.5 h
[20] = test system: Kidney; test: Biodistribution in ddY mouse kidney at 10 uCi/100 uL, iv after 30 mins by gamma counting; assay type: ADME, organism-based; details: in vivo, 0.5 h
[21] = test system: Spleen; test: Biodistribution in ddY mouse spleen at 10 uCi/100 uL, iv after 30 mins by gamma counting; assay type: ADME, organism-based; details: in vivo, 0.5 h
[22] = test system: Stomach; test: Biodistribution in ddY mouse stomach at 10 uCi/100 uL, iv after 30 mins by gamma counting; assay type: ADME, organism-based; details: in vivo, 0.5 h
[23] = test system: Intestine; test: Biodistribution in ddY mouse intestine at 10 uCi/100 uL, iv after 30 mins by gamma counting; assay type: ADME, organism-based; details: in vivo, 0.5 h; in short: as §1
[24] = test system: Lung; test: Biodistribution in ddY mouse lung at 10 uCi/100 uL, iv after 30 mins by gamma counting; assay type: ADME, organism-based; details: in vivo, 0.5 h
[25] = test system: Heart; test: Biodistribution in ddY mouse heart at 10 uCi/100 uL, iv after 30 mins by gamma counting; assay type: ADME, organism-based; details: in vivo, 0.5 h; in short: as §1
[26] = test system: Brain; test: Biodistribution in ddY mouse brain at 10 uCi/100 uL, iv after 60 mins by gamma counting; assay type: ADME, organism-based; details: in vivo, 1 h; in short: as §1
[27] = test system: Blood; test: Biodistribution in ddY mouse blood at 10 uCi/100 uL, iv after 60 mins by gamma counting; assay type: ADME, organism-based; details: in vivo, 1 h; in short: as §1
[28] = test system: Bone; test: Biodistribution in ddY mouse bone at 10 uCi/100 uL, iv after 60 mins by gamma counting; assay type: ADME, organism-based, Bone element; details: in vivo, 1 h; in short: as §1
[29] = test system: Liver; test: Biodistribution in ddY mouse liver at 10 uCi/100 uL, iv after 60 mins by gamma counting; assay type: ADME, organism-based; details: in vivo, 1 h
[30] = test system: Kidney; test: Biodistribution in ddY mouse kidney at 10 uCi/100 uL, iv after 60 mins by gamma counting; assay type: ADME, organism-based; details: in vivo, 1 h
[31] = test system: Spleen; test: Biodistribution in ddY mouse spleen at 10 uCi/100 uL, iv after 60 mins by gamma counting; assay type: ADME, organism-based; details: in vivo, 1 h
[32] = test system: Stomach; test: Biodistribution in ddY mouse stomach at 10 uCi/100 uL, iv after 60 mins by gamma counting; assay type: ADME, organism-based; details: in vivo, 1 h
[33] = test system: Intestine; test: Biodistribution in ddY mouse intestine at 10 uCi/100 uL, iv after 60 mins by gamma counting; assay type: ADME, organism-based; details: in vivo, 1 h; in short: as §1
[34] = test system: Lung; test: Biodistribution in ddY mouse lung at 10 uCi/100 uL, iv after 60 mins by gamma counting; assay type: ADME, organism-based; details: in vivo, 1 h
[35] = test system: Heart; test: Biodistribution in ddY mouse heart at 10 uCi/100 uL, iv after 60 mins by gamma counting; assay type: ADME, organism-based; details: in vivo, 1 h; in short: as §1
[36] = test system: Brain; test: Ratio of drug uptake in ddY mouse brain at 10 uCi/100 uL, iv after 2 mins to drug uptake in ddY mouse brain at 10 uCi/100 uL, iv after 60 mins; assay type: ADME, organism-based; details: in vivo
In short: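 Normal female ddY mice (5 weeks, about 20 g) received the radiotracer iv, with groups of 4 per time point. At 2 and 60 min, brain and other organs were excised and weighed and counted in a γ-counter. %ID/g wet tissue was taken against diluted injectate aliquots. The ratio is brain %ID/g at 2 min divided by brain %ID/g at 60 min.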

[37] = Partition coefficient, log D of the compound; assay type: physicochemical; details: octanol/water
In short: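 Radiotracer partitioned between n-octanol and PBS: vortexed 3 min at room temperature, centrifuged 5 min at 3000 rpm. Weighed samples of the octanol (100 μL) and buffer (500 μL) layers were counted. log D is the log of the ratio of counts per gram, octanol versus PBS.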

[38] = test system: Brain; test: Biodistribution in ddY mouse brain at 10 uCi/100 uL, iv after 2 mins by gamma counting; assay type: ADME, organism-based; details: in vivo; in short: as §1
[39] = test system: Blood; test: Biodistribution in ddY mouse blood at 10 uCi/100 uL, iv after 2 mins by gamma counting; assay type: ADME, organism-based; details: in vivo; in short: as §1
[40] = test system: Bone; test: Biodistribution in ddY mouse bone at 10 uCi/100 uL, iv after 2 mins by gamma counting; assay type: ADME, organism-based, Bone element; details: in vivo; in short: as §1
[41] = test system: Liver; test: Biodistribution in ddY mouse liver at 10 uCi/100 uL, iv after 2 mins by gamma counting; assay type: ADME, organism-based; details: in vivo
[42] = test system: Kidney; test: Biodistribution in ddY mouse kidney at 10 uCi/100 uL, iv after 2 mins by gamma counting; assay type: ADME, organism-based; details: in vivo

CNc1ccc(/C=C/C(=O)/C=C/c2ccc(OCCOCCOCC[18F])cc2)cc1
Drug uptake [1]: 5.39 % ID/g | Drug uptake [2]: 3.26 % ID/organ | Drug uptake [3]: 6.58 % ID/g | Drug uptake [4]: 12.19 % ID/g | Drug uptake [5]: 10.55 % ID/g | Drug uptake [6]: 1.89 % ID/g | Drug uptake [7]: 7.99 % ID/g | Drug uptake [8]: 2.93 % ID/g | Drug uptake [9]: 30.09 % ID/g | Drug uptake [10]: 14.15 % ID/g | Drug uptake [11]: 6.62 % ID/g | Drug uptake [12]: 2.61 % ID/organ | Drug uptake [13]: 12.82 % ID/g | Drug uptake [14]: 11.77 % ID/g | Drug uptake [15]: 7.64 % ID/g | Drug uptake [16]: 1.35 % ID/g | Drug uptake [17]: 4.68 % ID/g | Drug uptake [18]: 2.94 % ID/g | Drug uptake [19]: 19.24 % ID/g | Drug uptake [20]: 11.51 % ID/g | Drug uptake [21]: 5.44 % ID/g | Drug uptake [22]: 1.93 % ID/organ | Drug uptake [23]: 24.34 % ID/g | Drug uptake [24]: 7.43 % ID/g | Drug uptake [25]: 5.44 % ID/g | Drug uptake [26]: 1.27 % ID/g | Drug uptake [27]: 3.59 % ID/g | Drug uptake [28]: 2.54 % ID/g | Drug uptake [29]: 14.07 % ID/g | Drug uptake [30]: 9.43 % ID/g | Drug uptake [31]: 5.35 % ID/g | Drug uptake [32]: 1.28 % ID/organ | Drug uptake [33]: 26.26 % ID/g | Drug uptake [34]: 5.44 % ID/g | Drug uptake [35]: 5.14 % ID/g | Ratio [36]: 4.06 | logD [37]: 3.08 | Drug uptake [38]: 5.15 % ID/g | Drug uptake [39]: 7.44 % ID/g | Drug uptake [40]: 2.97 % ID/g | Drug uptake [41]: 24.15 % ID/g | Drug uptake [42]: 16.48 % ID/g

CN(C)c1ccc(/C=C/C(=O)/C=C/c2ccc(OCCOCCOCC[18F])cc2)cc1
Drug uptake [1]: 4.26 % ID/g | Drug uptake [2]: 6.28 % ID/organ | Drug uptake [3]: 4.12 % ID/g | Drug uptake [4]: 12.3 % ID/g | Drug uptake [5]: 7.6 % ID/g | Drug uptake [6]: 1.51 % ID/g | Drug uptake [7]: 3.89 % ID/g | Drug uptake [8]: 2.42 % ID/g | Drug uptake [9]: 24.41 % ID/g | Drug uptake [10]: 12.77 % ID/g | Drug uptake [11]: 6.19 % ID/g | Drug uptake [12]: 7.39 % ID/organ | Drug uptake [13]: 10.53 % ID/g | Drug uptake [14]: 6.34 % ID/g | Drug uptake [15]: 3.33 % ID/g | Drug uptake [16]: 1.04 % ID/g | Drug uptake [17]: 2.46 % ID/g | Drug uptake [18]: 2.08 % ID/g | Drug uptake [19]: 14.07 % ID/g | Drug uptake [20]: 7.13 % ID/g | Drug uptake [21]: 4.46 % ID/g | Drug uptake [22]: 6 % ID/organ | Drug uptake [23]: 17.5 % ID/g | Drug uptake [24]: 3.38 % ID/g | Drug uptake [25]: 1.9 % ID/g | Drug uptake [26]: 0.9 % ID/g | Drug uptake [27]: 1.6 % ID/g | Drug uptake [28]: 2.33 % ID/g | Drug uptake [29]: 6.88 % ID/g | Drug uptake [30]: 3.67 % ID/g | Drug uptake [31]: 1.93 % ID/g | Drug uptake [32]: 3.98 % ID/organ | Drug uptake [33]: 21.57 % ID/g | Drug uptake [34]: 1.86 % ID/g | Drug uptake [35]: 1.47 % ID/g | Ratio [36]: 4.59 | logD [37]: 2.97 | Drug uptake [38]: 4.13 % ID/g | Drug uptake [39]: 5.38 % ID/g | Drug uptake [40]: 2.88 % ID/g | Drug uptake [41]: 22.32 % ID/g | Drug uptake [42]: 12.95 % ID/g
